From publication PMC4038343 (Biochemistry, 2014)
“Also recorded” adds a separate entry of the source. Square brackets hold non-standard residues; d marks the D form. Ends that are not written are not given here.

B1: V domain of the receptor for advanced glycation end products (RAGE) (domain or fragment)
chain: QNITARIGEPLVLKCKGAPKKPPQRLEWKLNTGRTEAWKVLSPQGGGPWDSVARVLPNGSLFLPAVGIQDEGIFRCQAMNRNGKETKSNYRVRVYQIPGKPE

Tests used:
V domain of RAGE [1] = molecular target: T1, V domain of RAGE (Homo sapiens, UniProt Q15109); assay: Fluorescence titration, native tryptophan fluorescence of wild-type V domain; type: binding; conditions: pH 6.5, 25 °C
Summary of the method: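 Wild-type RAGE V domain: expressed in E. coli BL21(DE3) Codon+, purified on Ni-NTA, His tag removed by thrombin. 100 nM protein in 10 mM phosphate pH 6.5 with 100 mM NaCl, at 25 °C in a stirred cuvette. Test compound titrated from 5 nM to 10 μM in 11 steps. Tryptophan emission excited at 295 nm, reference titrations subtracted, dilution-corrected. Kd from single-site binding isotherm fit.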

V domain of RAGE [2] = molecular target: T1, V domain of RAGE; assay: ELISA-based competition with MGO-BSA for the V domain; type: binding; conditions: 1 μM V domain
[3] = system: JNK phosphorylation (p-JNK) in A549 cells, effector of RAGE signaling; assay: JNK phosphorylation in A549 cells, Western blot; type: cell-based, human; conditions: 200 nM (12 μg/mL) MGO-BSA, 7 min, vs unmodified BSA
V domain of RAGE [4] = molecular target: T1, V domain of RAGE; assay: Binding of arginine to the V domain; conditions: method not stated
RAGE = conditions: cited from earlier work
V domain of RAGE [5] = molecular target: T1, V domain of RAGE; assay: NMR solution structure of MG-H1–V domain complex; type: binding
Summary of the method: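 Samples of 500 μM [U-13C,15N] V domain, free and with 1 mM unlabeled hydroimidazolone ligand, in pH 6.5 phosphate, 100 mM NaCl, 0.02% NaN3, 90% H2O/10% D2O. 3D 15N- and 13C-edited and 15N-edited/13C-filtered NOESY-HSQC. CYANA calculation: 986 intramolecular and five intermolecular distance restraints (intermolecular upper limits 6 Å), 150 TALOS torsion pairs, 38 H-bond restraints, one disulfide. 20 best structures kept.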

[6] = molecular target: methylglyoxal-modified bovine serum albumin (bovine, UniProt P02769 25-607, methylglyoxal-modified, contains hydroimidazolones; sites and number not stated); assay: ELISA
[7] = molecular target: B1; assay: other fluorescence titration

methylglyoxal-modified bovine serum albumin, sequence (P02769 25-607): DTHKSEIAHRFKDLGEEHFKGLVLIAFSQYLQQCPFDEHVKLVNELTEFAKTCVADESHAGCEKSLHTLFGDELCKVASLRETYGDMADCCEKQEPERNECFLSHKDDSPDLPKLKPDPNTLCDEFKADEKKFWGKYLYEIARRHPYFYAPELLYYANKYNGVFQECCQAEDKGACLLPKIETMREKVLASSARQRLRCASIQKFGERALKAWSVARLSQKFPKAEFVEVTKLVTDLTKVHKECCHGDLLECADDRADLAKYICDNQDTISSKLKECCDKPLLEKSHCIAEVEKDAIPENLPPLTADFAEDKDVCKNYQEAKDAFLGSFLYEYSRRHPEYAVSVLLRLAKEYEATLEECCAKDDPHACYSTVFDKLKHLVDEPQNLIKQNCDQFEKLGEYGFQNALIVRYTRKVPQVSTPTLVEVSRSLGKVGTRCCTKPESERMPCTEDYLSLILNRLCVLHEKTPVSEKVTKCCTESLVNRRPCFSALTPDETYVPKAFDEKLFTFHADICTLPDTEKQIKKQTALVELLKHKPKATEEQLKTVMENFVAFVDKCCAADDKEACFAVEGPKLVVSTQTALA

Question: For `N[C@@H](CCCNC1=NC(=O)CN1)C(=O)O` [G-H1, N^δ-(5-hydro-4-imidazolon-2-yl)ornithine], which “affinity for the V domain (in words)” value (V domain of RAGE [1]) is on record?
Answer: Its value is “comparable to that of the MG-Hs”.

Question: Which “blocking of MGO-BSA binding to the V domain” value (“blocking of MGO-BSA binding” below) (V domain of RAGE [2]) does the source give for `CC1C(=O)N=C(N)N1CCCC(N)C(=O)O` (stereo not drawn) [MG-H2, 5-(2-amino-5-hydro-5-methyl-4-imidazolon-1-yl)norvaline] here?
Answer: The value was “can successfully block binding of MGO-BSA to the V domain”.

Question: Which JNK phosphorylation [3] does the source give for “MGO-BSA: methylglyoxal-modified bovine serum albumin, prepared according to the method of Ahmed et al.” here?
Answer: Its JNK phosphorylation is “increase in the level of phosphorylation of JNK; also recorded: increases JNK phosphorylation (p-JNK) relative to that with BSA alone”.

Question: For `N=C(N)NCCC[C@H](N)C(=O)O` [arginine], which “binding to the V domain” value (V domain of RAGE [4]) is on record?
Answer: The value was “did not detect any binding”.

Question: With `CC1N=C(N)N(CCCC(N)C(=O)O)C1=O` (stereo not drawn) [MG-H3, 5-(2-amino-4-hydro-4-methyl-5-imidazolon-1-yl)norvaline] as the molecule, how does the “blocking of MGO-BSA binding” value (V domain of RAGE [2]) read?
Answer: The value was “can successfully block binding of MGO-BSA to the V domain”.

Question: For `CC(NCCCC[C@H](N)C(=O)O)C(=O)O` (stereo partly drawn) [CEL, N^ε-carboxyethyl-lysine], which “binding to RAGE of free AGE adducts of lysine” value (RAGE) is on record?
Answer: Its value is “do not bind to RAGE”.

Question: For `N[C@@H](CCCCNCC(=O)O)C(=O)O` [CML, N^ε-carboxymethyl-lysine], which “binding to RAGE of free AGE adducts of lysine” value (RAGE) is on record?
Answer: The value was “do not bind to RAGE”.

Question: With `CC1N=C(NCCCC(N)C(=O)O)NC1=O` [(R)-epimer of MG-H1] as the molecule, how does the “stereospecific fit into the MG-H1–V domain binding site” value (V domain of RAGE [5]; NMR solution structure, ligand racemic mixture of (R)- and (S)-epimers) read?
Answer: The value was “Only the (R)-epimer of MG-H1 can be fit into the MG-H1–V domain binding site”.

Question: For `CC1NC(NCCC[C@H](N)C(=O)O)=NC1=O` (stereo partly drawn) [MG-H1, N^δ-(5-hydro-5-methyl-4-imidazolon-2-yl)ornithine], which “size of MG-H1 binding site” value (V domain of RAGE [5]; NMR solution structure of MG-H1–V domain complex) is on record?
Answer: Its value is 80 Å^2.

Question: What about the “blocking of MGO-BSA binding” value (V domain of RAGE [2]) of the same molecule?
Answer: The value was “can successfully block binding of MGO-BSA to the V domain”.

Question: Does B1 bind [6]?
Answer: Result: binds

Question: For ALT[MG‑H1]EYTG [ALT(MG-H1)EYTG, synthetic MG-H1-containing peptide], which Kd [7] is on record?
Answer: The Kd was 44 ± 6 nM.
